What was measured:
[1] = system: CHO-AA8; experiment: Cytotoxicity on AA8 cell growth (reduce cell number by 50%).; assay type: functional, cell-based; conditions: Cricetulus griseus
Outline: (§1)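 Cells in αMEM with 5% FBS plus penicillin/streptomycin were seeded per well at 200 (AA8), 300 (UV4), 75 (EMT6) or 600 (SKOV3) cells and grown 24 h. Drugs came from DMSO stocks (final DMSO <1%), pH 7.4. Exposure was aerobic for 4 h, followed by washing, 4–5 days further growth and methylene blue staining. IC₅₀ was set as 50% growth inhibition relative to same-plate controls. Mean ± SEM of 3–5 experiments.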

[2] = system: EMT6; experiment: Cytotoxicity on EMT6 cell growth (reduce cell number by 50%).; assay type: functional, cell-based; conditions: Mus musculus; outline: as §1
[3] = system: SK-OV-3; experiment: Cytotoxicity on SKOV3 cell growth (reduce cell number by 50%).; assay type: functional, cell-based; conditions: Homo sapiens; outline: as §1
[4] = system: UV4; experiment: Compound concentration to reduce plating efficiency of UV4 cells to 10% controls under aerobic conditions of 20% oxygen to that under […]; assay type: functional
Outline: (§2)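 UV4 cells were grown to early plateau phase in spinner flasks and resuspended in fresh medium. Cells and drug in medium were pre-gassed for 1 h with 5% CO₂ in air (20% O₂) or in N₂. Cells at 10⁶/mL were then exposed for 1 h with continuous gassing and assayed clonogenically. C₁₀ is the concentration giving 10% surviving fraction; hypoxic selectivity is the ratio of aerobic to N₂ C₁₀. Mean ± SEM of 3 experiments.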

[5] = system: UV4; experiment: Compound's concentration to reduce plating efficiency of UV4 cells to 10% controls under aerobic conditions of 20% oxygen; assay type: functional; outline: as §2
[6] = system: UV4; experiment: Cytotoxicity on UV4 cell growth (reduce cell number by 50%).; assay type: functional, cell-based; conditions: Cricetulus griseus; outline: as §1
[7] = 4-methoxyaniline yield was measured from 8 fold reduced forms of compound at pH 4
Outline: (§3)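 Anaerobic aqueous solutions with 0.5 M 2-propanol were γ-irradiated to deliver a set number of molar equiv of reducing species (e⁻aq, (CH₃)₂C•OH), at room temperature. pH 7.4 runs used 0.01 M phosphate, pH 4.0 runs 0.01 M formate. […] Released 4-methoxyaniline was quantified by C-18 HPLC with diode-array detection.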

[8] = 4-methoxyaniline yield was measured from 4 fold reduced forms of compound at pH 4; outline: as §3
[9] = 4-methoxyaniline yield was measured from 8 fold reduced forms of compound at 4; outline: as §3
[10] = 4-methoxyaniline yield was measured from 8 fold reduced forms of compound at pH 7.4; outline: as §3
[11] = 4-methoxyaniline yield was measured from 4 fold reduced forms of compound at pH 7.4; outline: as §3
[12] = 4-methoxyaniline yield was measured from 4 fold reduced forms of compound at 4; outline: as §3

| Structure (SMILES) | IC50 [1] | IC50 [2] | IC50 [3] | C10 [4] | C10 [5] | IC50 [6] | Release [7] | Release [8] | Release [10] | Release [11] | also measured |
| --- | --- | --- | --- | --- | --- | --- | --- | --- | --- | --- | --- |
| COc1cc2cc(C(=O)N3CC(CCl)c4c3cc(N)c3ccccc43)[nH]c2c(OC)c1OC (stereo unspecified) | 0.46 nM | 0.27 nM | 1 nM | 1.1 air/N2 | 3.4 nM | 0.29 nM |  |  |  |  |  |
| COc1ccc(NC(=O)C(C)N(C)c2c([N+](=O)[O-])cc(C(=O)NCCO)cc2[N+](=O)[O-])cc1 (stereo unspecified) |  |  |  |  |  |  | 94% | 80% |  |  |  |
| COc1ccc(NC(=O)CN(C)c2c([N+](=O)[O-])cc(C(=O)NCCO)cc2[N+](=O)[O-])cc1 |  |  |  |  |  |  | 100% | 80% |  |  |  |
| COc1ccc(NC(=O)C(C)Nc2c([N+](=O)[O-])cc(C(=O)NCCO)cc2[N+](=O)[O-])cc1 (stereo unspecified) |  |  |  |  |  |  |  |  | 77% | 77% | Release [9]: 97%; Release [12]: 97% |
| COc1ccc(NC(=O)C(C)Nc2c([N+](=O)[O-])cc(C(=O)NCCN(C)C)cc2[N+](=O)[O-])cc1 (stereo unspecified) |  |  |  |  |  |  |  |  | 89% | 89% |  |
| CC(Nc1c([N+](=O)[O-])cc(C(=O)NCCN(C)C)cc1[N+](=O)[O-])C(=O)Nc1ccc(N(CCCl)CCCl)cc1 (stereo unspecified) | 10500 nM | 1300 nM | 1300 nM | 1.3 air/N2 | 2100 nM | 3000 nM |  |  |  |  |  |
| COc1cc2cc(C(=O)N3CC(CCl)c4c3cc(NC(=O)C(C)Nc3c([N+](=O)[O-])cc(C(=O)NCCN(C)C)cc3[N+](=O)[O-])c3ccccc43)[nH]c2c(OC)c1OC (stereo unspecified) | 95 nM | 41 nM | 87 nM | 1.8 air/N2 | 490 nM | 53 nM |  |  |  |  |  |
| COc1ccc(NC(=O)C(C)(C)Nc2c([N+](=O)[O-])cc(C(=O)NCCO)cc2[N+](=O)[O-])cc1 |  |  |  |  |  |  |  |  | 90% | 90% |  |
| COc1ccc(NC(=O)C(C)Nc2c([N+](=O)[O-])cc(C(=O)NCC(O)CO)cc2[N+](=O)[O-])cc1 (stereo unspecified) |  |  |  |  |  |  |  |  | 92% | 92% |  |
| COc1ccc(NC(=O)CNc2c([N+](=O)[O-])cc(C(=O)NCCO)cc2[N+](=O)[O-])cc1 |  |  |  |  |  |  | 83% | 83% | 69% | 69% |  |

— ChEMBL document CHEMBL1132560, “N-Substituted 2-(2,6-dinitrophenylamino)propanamides: novel prodrugs that release a primary amine via nitroreduction and intramolecular cyclization” (J Med Chem, 1999)
